Experimental data from paper PMC6500440 (International Journal of Nanomedicine, 2019).
Read-outs that look alike come from different tables or passages of the source.

Legend:
[1] = Gel permeation chromatography; type: physicochemical
Method in brief: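 Test peptide alone in buffer, no phospholipid, at 1, 5 and 10 mg/mL; one condition also incubated at 50°C. Analysed by size-exclusion GPC on a TSK G3000SWx column (7.8 mm×30 cm), eluted with PBS at 1.0 mL/min at ambient temperature, UV detection at 220 nm. Molecular weight was assigned from retention time.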

[2] = Dynamic light scattering particle size; type: physicochemical
Method in brief: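 LUVs (POPC or egg sphingomyelin) were made by drying the chloroform stock under nitrogen, hydrating in 10 mM sodium phosphate pH 7.4, doing 5–7 freeze-thaw cycles, and extruding 10× through 100 nm membranes (25°C POPC, 45°C eSM). For sHDL, 5.0 mg/mL lipid and peptide solutions were mixed 1:1 wt/wt (~3.75:1 molar). Samples were diluted to 1.0 mg/mL peptide, and intensity- and volume-weighted distributions were read at 25°C.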

[3] = Lipid solubilization assay; type: physicochemical; details: 5.0 mg/mL LUVs in 10 mM sodium phosphate buffer pH 7.4, before addition of 22A peptide
Method in brief: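 Phospholipid (POPC or egg sphingomyelin) chloroform stock was dried under nitrogen and hydrated in 10 mM sodium phosphate, pH 7.4. It then went through 5–7 freeze-thaw cycles and was extruded 10 times through 100 nm membranes, at 25°C for POPC and 45°C for eSM. The 5.0 mg/mL LUV suspension was read for turbidity as UV absorbance at 600 nm on a microplate spectrophotometer.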

[4] = cited from earlier work
[5] = target: the molecule itself; assay: SEC + other: dynamic light scattering
[6] = 22A 1 mg/mL in buffer without phospholipid, after incubation at 50°C
[7] = 22A in buffer without phospholipid, before dissociation
[8] = lipid LUV + 22A 1:1 wt/wt incubated 24 hr at 25°C
[9] = as restated in Results, no reference given

## PVLDLFRELLNELLEALKQKLK [22A]
[1]; [6]
  GPC retention time of monomeric peptide: 14.9 min
  molecular weight corresponding to GPC retention time, monomeric peptide: ~ 2500 Da
[1]; 22A in buffer without phospholipid, 1, 5 and 10 mg/mL, initial, GPC and DLS
  association state of peptide without lipid: self-associated
[1]; [7]
  GPC retention time of self-associated peptide: 9.6 min
  molecular weight corresponding to GPC retention time, self-associated peptide: ~ 145,000 Da

## CCCCCCCC/C=C\CCCCCCCC(=O)O[C@H](COC(=O)CCCCCCCCCCCCCCC)COP(=O)([O-])OCC[N+](C)(C)C [POPC, 1-palmitoyl-2-oleoyl-sn-glycero-3-phosphocholine]
[2]; extruded LUVs, 5.0 mg/mL solutions, before addition of 22A peptide
  LUV diameter: 120 nm
[2]; [8]
  DLS volume (distribution, %): LUV: 0.1%
  DLS volume (distribution, %): sHDL: 99.9%
[2]; lipid LUV + 22A 1:1 wt/wt incubated 24 hr at 25°C, remaining liposomes
  DLS intensity (size, nm): LUV: 137.3 nm
[2]; lipid LUV + 22A 1:1 wt/wt incubated 24 hr at 37°C
  DLS volume (distribution, %): sHDL: 100%
[2]; lipid LUV + 22A 1:1 wt/wt incubated 24 hr at 50°C
  DLS volume (distribution, %): sHDL: 100%
[3]
  UV 600 nm absorbance (turbidity) of LUV solution: 0.26
[4]; [9]
  transition temperature (Tm): −2 °C
[4]
  transition temperature (Tm): −2 °C

## synthetic sphingomyelin [sSM]
[4]; [9]
  transition temperature (Tm): approximately 40 °C

## PVLDLFRELLNELLEALKQKLK [ESP-24218 peptide (22A), ApoA-I-mimetic peptide]
[5]
  binding result: binds
